According to ChEMBL document CHEMBL1687827, “Profiling the Aspergillus fumigatus proteome in response to caspofungin” (2011):

Legend:
Format in all cases: functional
Aspergillus fumigatus [1] = experiment: Induction of change in SUN domain protein (Uth1), putative protein level in iTRAQ-118 labelled cell wall fraction of drug-resistant Aspergillus fumigatus EMFR-S678P at 0.12 ug/ml after 24 hrs in YPD medium by MS (MS/MS) analysis relative to control
Procedure, shortened: (§1)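 Conidia at 1 × 10⁵/ml were grown at 37°C, shaking at 225 rpm, in YPD with or without 0.12 μg/ml caspofungin for 24 or 48 h. The culture filtrate was kept as the secreted fraction. Mycelia were lysed by French press in HEPES/glycerol/EDTA/PMSF/DTT buffer, and the 5,000 × g pellet was washed to give CW/PM. Proteins were reduced, alkylated and trypsin-digested at 37°C overnight, then iTRAQ-labelled and run by 2D LC-MS/MS. Ratios are the median of unique-peptide ratios, median-normalized, versus the no-drug control.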

Aspergillus fumigatus [2] = experiment: Induction of change in extracellular conserved serine-rich protein level in iTRAQ-116 labelled secreted fraction of drug-resistant Aspergillus fumigatus EMFR-S678P at 0.12 ug/ml after 48 hrs in YPD medium by MS (MS/MS) analysis relative to control; procedure, shortened: as §1
Aspergillus fumigatus [3] = experiment: Induction of change in 60s ribosomal protein l21 protein level in iTRAQ114 labelled secreted fraction of drug-susceptible Aspergillus fumigatus KU80 delta-akuB at 0.12 ug/ml after 24 hrs in YPD medium by MS (MS/MS) analysis relative to control
Procedure, shortened: (§2)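 Conidia at 1 × 10⁵/ml grown shaking at 37°C in YPD with or without 0.12 μg/ml caspofungin; mycelia filtered at 24 or 48 h. Secreted fraction taken from the filtrate; cell wall/plasma membrane pellet recovered after French-press lysis and a 5,000 × g spin. Proteins trypsin-digested and iTRAQ-labelled, drug vs no-drug channels at each time, then 2D LC-MS/MS. Protein ratio is the median of ratios from uniquely assigned peptides after median normalization.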

Aspergillus fumigatus [4] = experiment: Induction of change in antigenic mitochondrial protein HSP60, putative protein level in iTRAQ-116 labelled secreted fraction of drug-resistant Aspergillus fumigatus EMFR-S678P at 0.12 ug/ml after 48 hrs in YPD medium by MS (MS/MS) analysis relative to control; procedure, shortened: as §1
Aspergillus fumigatus [5] = experiment: Induction of change in 60S ribosomal protein L7 protein level in iTRAQ114 labelled cell wall fraction of drug-susceptible Aspergillus fumigatus KU80 delta-akuB at 0.12 ug/ml after 24 hrs in YPD medium by MS (MS/MS) analysis relative to control; procedure, shortened: as §2
Aspergillus fumigatus [6] = experiment: Induction of change in 4-hydroxyphenylpyruvate dioxygenase, putative protein level in iTRAQ-116 labelled secreted fraction of drug-susceptible Aspergillus fumigatus KU80 delta-akuB at 0.12 ug/ml after 48 hrs in YPD medium by MS (MS/MS) analysis relative to control; procedure, shortened: as §2
Aspergillus fumigatus [7] = experiment: Induction of change in glycine-rich RNA-binding protein, putative protein level in iTRAQ-118 labelled cell wall fraction of drug-resistant Aspergillus fumigatus EMFR-S678P at 0.12 ug/ml after 24 hrs in YPD medium by MS (MS/MS) analysis relative to control; procedure, shortened: as §1
Aspergillus fumigatus [8] = experiment: Induction of change in peptidyl-prolyl cis-trans isomerase protein level in iTRAQ-118 labelled cell wall fraction of drug-resistant Aspergillus fumigatus EMFR-S678P at 0.12 ug/ml after 24 hrs in YPD medium by MS (MS/MS) analysis relative to control; procedure, shortened: as §1
Aspergillus fumigatus [9] = experiment: Induction of change in ubiquinol-cytochrome C reductase complex core protein 2, putative protein level in iTRAQ-118 labelled cell wall fraction of drug-susceptible Aspergillus fumigatus KU80 delta-akuB at 0.12 ug/ml after 24 hrs in YPD medium by MS (MS/MS) analysis relative to control
Procedure, shortened: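 Conidia (1 × 10⁵/ml) grown in YPD, 37°C, 225 rpm, ± 0.12 μg/ml caspofungin; filtrate taken as secreted fraction, French-press lysate 5,000 × g pellet as cell wall/plasma membrane. Trypsin digests 8-plex iTRAQ-labelled (drug-free channels as references), pooled, 2D-chromatography, MS/MS. Median-normalized; protein ratio = median of unique-peptide ratios, log2 normalized.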

Aspergillus fumigatus [10] = experiment: Induction of change in 60s ribosomal protein yl17-b protein level in iTRAQ114 labelled secreted fraction of drug-susceptible Aspergillus fumigatus KU80 delta-akuB at 0.12 ug/ml after 24 hrs in YPD medium by MS (MS/MS) analysis relative to control; procedure, shortened: as §2
Aspergillus fumigatus [11] = experiment: Induction of change in stearic acid desaturase (SdeA), putative gene expression in drug-susceptible Aspergillus fumigatus KU80 delta-akuB at 0.12 ug/ml after 24 hrs in YPD medium by microarray analysis relative to control
Procedure, shortened: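 Mycelia grown from 1 × 10⁵ conidia/ml in YPD at 37°C, 225 rpm, with or without 0.12 μg/ml caspofungin. Total RNA extracted, DNase-treated; 2 μg labelled per TIGR SOP M007 for whole-genome array hybridization. Three independent experiments with dye flip (6 replicates); >2-fold change deemed significant.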

Aspergillus fumigatus [12] = experiment: Induction of change in alkaline serine protease protein level in iTRAQ114 labelled cell wall fraction of drug-susceptible Aspergillus fumigatus KU80 delta-akuB at 0.12 ug/ml after 24 hrs in YPD medium by MS (MS/MS) analysis relative to control; procedure, shortened: as §2

## CC[C@H](C)C[C@H](C)CCCCCCCCC(=O)N[C@H]1C[C@@H](O)[C@@H](NCCN)NC(=O)[C@@H]2[C@@H](O)CCN2C(=O)[C@H]([C@H](O)CCN)NC(=O)[C@H]([C@H](O)[C@@H](O)c2ccc(O)cc2)NC(=O)[C@@H]2C[C@@H](O)CN2C(=O)[C@H]([C@@H](C)O)NC1=O [CASPOFUNGIN]
Aspergillus fumigatus [1]
  fold change (FC): 1.07
Aspergillus fumigatus [2]
  fold change (FC): -1.07
Aspergillus fumigatus [3]
  fold change (FC): -1
Aspergillus fumigatus [4]
  fold change (FC): -1.15
Aspergillus fumigatus [5]
  fold change (FC): 2
Aspergillus fumigatus [6]
  fold change (FC): >-16
Aspergillus fumigatus [7]
  fold change (FC): 1.52
Aspergillus fumigatus [8]
  fold change (FC): -1.15
Aspergillus fumigatus [9]
  fold change (FC): -2
Aspergillus fumigatus [10]
  fold change (FC): -1
Aspergillus fumigatus [11]
  fold change (FC): -4.6
Aspergillus fumigatus [12]
  fold change (FC): 1.3
